In ChEMBL document CHEMBL1153905, “Functionalized 3-benzylidene-indolin-2-ones: inducers of NAD(P)H-quinone oxidoreductase 1 (NQO1) with antiproliferative activity” (Bioorg Med Chem, 2009):

Columns and labels:
CYP1A1 [1] = target: T1, CYP1A1 (Mus musculus, UniProt P00184); test: Induction of CYP1A1 activity in mouse Hepa-1c1c7 cells assessed as induction ratio at 10 uM after 48 hrs by EROD assay relative to control; format: ADME, cell-based
T1 sequence (P00184 whole entry): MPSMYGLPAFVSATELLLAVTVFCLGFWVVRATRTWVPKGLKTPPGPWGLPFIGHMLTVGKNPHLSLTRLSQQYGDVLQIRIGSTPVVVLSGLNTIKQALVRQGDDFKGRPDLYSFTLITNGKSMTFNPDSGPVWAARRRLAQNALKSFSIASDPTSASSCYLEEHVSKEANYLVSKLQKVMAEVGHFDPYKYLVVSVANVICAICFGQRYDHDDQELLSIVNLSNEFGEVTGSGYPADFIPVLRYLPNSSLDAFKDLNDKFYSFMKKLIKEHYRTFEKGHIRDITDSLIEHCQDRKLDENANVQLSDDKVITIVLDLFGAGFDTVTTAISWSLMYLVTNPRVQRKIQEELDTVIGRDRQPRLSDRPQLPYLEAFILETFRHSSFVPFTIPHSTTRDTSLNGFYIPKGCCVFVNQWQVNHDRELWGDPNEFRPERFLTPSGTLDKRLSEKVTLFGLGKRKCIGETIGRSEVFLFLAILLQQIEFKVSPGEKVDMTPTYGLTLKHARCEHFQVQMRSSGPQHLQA
Summary of the method: (§1)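 About 10,000 Hepa1c1c7 cells/well cultured 24 h, then compound (0.5% DMSO final) for 48 h, at roughly 4 × the concentration doubling NQO1 activity. After PBS wash, cells given 5 µM 7-ethoxyresorufin plus 2 mM salicylamide, 37 °C, 40 min; resorufin fluorescence ex 530/em 590 nm, corrected for compound fluorescence. Ratio = (treated − blank)/(DMSO control − blank); mean ± SD, n = 3.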

[2] = target: NAD(P)H dehydrogenase [quinone] 1 (Mus musculus) (UniProt Q64669); test: Induction of NQO1 activity in mouse Hepa-1c1c7 cells assessed as induction ratio at 10 uM after 48 hrs by MTT assay relative to control; format: cell-based
NAD(P)H dehydrogenase [quinone] 1 (Mus musculus), sequence (Q64669 whole entry): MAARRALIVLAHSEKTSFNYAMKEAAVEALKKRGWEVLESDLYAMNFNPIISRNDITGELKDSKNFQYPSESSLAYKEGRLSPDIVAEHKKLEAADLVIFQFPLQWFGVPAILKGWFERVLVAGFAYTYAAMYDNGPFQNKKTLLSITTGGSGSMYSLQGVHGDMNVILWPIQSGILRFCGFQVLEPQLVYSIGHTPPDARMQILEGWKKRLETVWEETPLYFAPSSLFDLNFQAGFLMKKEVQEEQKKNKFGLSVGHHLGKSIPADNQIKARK
Summary of the method: (§2)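 Hepa1c1c7 cells, 10,000 per well, 24 h, were then treated 48 h (DMSO ≤0.5%). Digitonin/EDTA lysates were assayed for menadione-dependent MTT-formazan formation using a G6P/G6PDH NADPH-generating mix with FAD at pH 7.4. The reaction ran 5 min, was stopped with dicoumarol, and read at A590. Degree of induction = (A test − blank)/(A control − blank). Ratios were read off the induction–concentration plot at the EROD test concentration.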

[3] = Cytotoxicity against mouse Hepa-1c1c7 cells after 48 hrs by MTT assay; format: cell-based; conditions: hepa-1c1c7, 48 h
Summary of the method: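 Murine hepatoma cells in α-MEM with 10% heat- and charcoal-treated fetal calf serum, passages 6–17; MTT read-out as for the cancer lines but with 48 h compound exposure. Highest concentration tested 25 µM. IC50 from survival-versus-concentration curve; mean and SD, n = 3.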

[4] = target: NAD(P)H dehydrogenase [quinone] 1 (Mus musculus) (UniProt Q64669); test: Induction of NQO1 activity in mouse Hepa-1c1c7 cells assessed as drug level required to double basal enzyme activity after 48 hrs by MTT assay; format: cell-based
Summary of the method: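 Hepa1c1c7 cells were grown in α-MEM with charcoal-treated FCS, 10,000 per well, 24 h. Compound was given 48 h (DMSO ≤0.5%) over a 10–100-fold range below cytotoxic levels, up to 25 µM. Cells were lysed with digitonin/EDTA. NQO1 was assayed by menadione-driven MTT reduction (G6P/G6PDH/NADP, FAD, Tris pH 7.4), quenched with dicoumarol, A590. CD is the concentration doubling basal activity, taken from the induction–concentration plot; mean ± SD, n = 3.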

[5] = target: NAD(P)H dehydrogenase [quinone] 1 (Mus musculus) (UniProt Q64669); test: Induction of NQO1 activity in mouse Hepa-1c1c7 cells assessed as induction ratio at 1 uM after 48 hrs by MTT assay relative to control; format: cell-based; summary of the method: as §2
CYP1A1 [6] = target: T1, CYP1A1; test: Induction of CYP1A1 activity in mouse Hepa-1c1c7 cells assessed as induction ratio at 1 uM after 48 hrs by EROD assay relative to control; format: ADME, cell-based; summary of the method: as §1
[7] = Ratio of induction of NQO1 activity to induction of CYP1 activity in mouse Hepa-1c1c7 cells at 5 nM after 48 hrs
CYP1A1 [8] = target: T1, CYP1A1; test: Induction of CYP1A1 activity in mouse Hepa-1c1c7 cells assessed as induction ratio at 5 nM after 48 hrs by EROD assay relative to control; format: ADME, cell-based
Summary of the method: (§3)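 Hepa1c1c7 cells were seeded at 10,000 per well and grown 24 h. They were then exposed 48 h to compound (final DMSO 0.5% v/v) at about 4 × the NQO1 CD. After a PBS wash, cells got 5 µM 7-ethoxyresorufin plus 2 mM salicylamide in medium, 37 °C, 40 min. Resorufin was read at ex 530/em 590 nm, corrected for compound fluorescence. Ratio = (F treated − blank)/(F DMSO control − blank); mean ± SD, n = 3.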

[9] = target: NAD(P)H dehydrogenase [quinone] 1 (Mus musculus) (UniProt Q64669); test: Induction of NQO1 activity in mouse Hepa-1c1c7 cells assessed as induction ratio at 5 nM after 48 hrs by MTT assay relative to control; format: cell-based; summary of the method: as §2
HCT-116 [10] = test: Cell cycle arrest in human HCT116 cells released from G1 block assessed as accumulation at sub G1 phase at 15 uM after 24 hrs by flow cytometry; format: functional
[11] = Selectivity ratio of IC50 for human CCL186 cells to IC50 for human HCT116 cells; format: ADME, cell-based, HCT-116; conditions: CCL186 cells and HCT116 cells, read-out: Ratio IC50
Summary of the method: (§4)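 MTT assay. MCF7 and CCL186 cells were grown in EMEM/10% FBS, HCT116 in McCoy's 5A/10% FBS. Seeding was 10,000 (MCF7), 4000 (HCT116) and 5000 (CCL186) cells per well, 24 h. Compound exposure was 72 h, DMSO ≤1% final. MTT 0.5 mg/ml for 3 h, formazan dissolved in DMSO, A590. IC50 came from sigmoidal survival curves, with 3 separate occasions per concentration. Ratio = IC50 CCL186 / IC50 of the cancer line.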

MCF7 [12] = test: Antiproliferative activity against human MCF7 cells after 72 hrs by MTT assay; format: functional, cell-based; conditions: MCF7, 72 h
Summary of the method: (§5)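 Cells seeded at 10,000 (MCF7), 4000 (HCT116) or 5000 (CCL186) per well and grown 24 h; MCF7 and CCL186 in EMEM with pyruvate, glutamine, 10% FBS; HCT116 in McCoy's 5A with 10% FBS. Compounds from DMSO stocks (≤1% DMSO final), 72 h exposure; MTT 0.5 mg/ml for 3 h, formazan in DMSO read at 590 nm. IC50 from sigmoidal survival curve, three separate occasions.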

HCT-116 [13] = test: Cell cycle arrest in human HCT116 cells released from G1 block assessed as accumulation at G1 phase at 15 uM after 24 hrs by flow cytometry; format: functional
CYP1A1 [14] = target: T1, CYP1A1; test: Induction of CYP1A1 activity in mouse Hepa-1c1c7 cells assessed as induction ratio at 7.5 uM after 48 hrs by EROD assay relative to control; format: ADME, cell-based; summary of the method: as §3
[15] = target: NAD(P)H dehydrogenase [quinone] 1 (Mus musculus) (UniProt Q64669); test: Induction of NQO1 activity in mouse Hepa-1c1c7 cells assessed as induction ratio at 7.5 uM after 48 hrs by MTT assay relative to control; format: cell-based; summary of the method: as §2
HCT-116 [16] = test: Cell cycle arrest in human HCT116 cells released from G1 block assessed as accumulation at G2/M phase at 15 uM after 24 hrs by flow cytometry; format: functional
HCT-116 [17] = test: Cell cycle arrest in human HCT116 cells released from G2 block assessed as accumulation at G2/M phase at 15 uM after 24 hrs by flow cytometry; format: functional
HCT-116 [18] = test: Cell cycle arrest in human HCT116 cells released from G2 block assessed as accumulation at sub G1 phase at 15 uM after 24 hrs by flow cytometry; format: functional
HCT-116 [19] = test: Cell cycle arrest in human HCT116 cells released from G2 block assessed as accumulation at G1 phase at 15 uM after 24 hrs by flow cytometry; format: functional
[20] = Antiproliferative activity against human CCL186 cells after 72 hrs by MTT assay; format: cell-based; conditions: CCL186, 72 h; summary of the method: as §5
HCT-116 [21] = test: Antiproliferative activity against human HCT116 cells after 72 hrs by MTT assay; format: functional, cell-based; conditions: HCT-116, 72 h; summary of the method: as §5
HCT-116 [22] = test: Cell cycle arrest in human HCT116 cells released from G2 block assessed as accumulation at S phase at 15 uM after 24 hrs by flow cytometry; format: functional
MCF7 [23] = test: Selectivity ratio of IC50 for human CCL186 cells to IC50 for human MCF7 cells; summary of the method: as §4
HCT-116 [24] = test: Cell cycle arrest in human HCT116 cells released from G1 block assessed as accumulation at S phase at 15 uM after 24 hrs by flow cytometry; format: functional
CYP1A1 [25] = target: T1, CYP1A1; test: Induction of CYP1A1 activity in mouse Hepa-1c1c7 cells assessed as induction ratio at 0.1 uM after 48 hrs by EROD assay relative to control; format: ADME, cell-based; summary of the method: as §1
[26] = target: NAD(P)H dehydrogenase [quinone] 1 (Mus musculus) (UniProt Q64669); test: Induction of NQO1 activity in mouse Hepa-1c1c7 cells assessed as induction ratio at 0.1 uM after 48 hrs by MTT assay relative to control; format: cell-based; summary of the method: as §2

## O=C1Nc2ccccc2/C1=C\c1ccc(Cl)cc1Cl
CYP1A1 [1]
  fold induction at 48 h, 10 µM: 1.21
[2]
  Ratio: 4.24
[3]
  IC50: 10.6 µM

## C[S+]([O-])CCCCN=C=S (stereo not given) [SULFORAPHANE]
[4]
  CD: 0.26 µM
[5]
  Ratio: 3.89
CYP1A1 [6]
  fold induction at 48 h, 1 µM: 0.92

## O=C1Nc2ccccc2/C1=C1\C(=O)Nc2ccc(Cl)cc21
[7]
  Ratio: 1.05
CYP1A1 [8]
  fold induction at 48 h, 0.005 µM: 2.31
[9]
  Ratio: 2.42
[3]
  IC50: 20.5 µM

## O=C1Nc2ccccc2/C1=C\c1cccc(Oc2ccccc2)c1
HCT-116 [10]
  Activity: 3.62%
[11]
  selectivity ratio: 1.5
MCF7 [12]
  IC50: 8.2 µM
HCT-116 [13]
  Activity: 55.93%
CYP1A1 [14]
  fold induction at 48 h, 7.5 µM: 1.08
[15]
  Ratio: 3.34
HCT-116 [16]
  Activity: 18.98%
HCT-116 [17]
  Activity: 21.09%
HCT-116 [18]
  Activity: 2.16%
HCT-116 [19]
  Activity: 63.51%
[20]
  IC50: 12.7 µM
HCT-116 [21]
  IC50: 3.7 µM
[3]
  IC50: 10.8 µM
HCT-116 [22]
  Activity: 13.1%
MCF7 [23]
  Ratio IC50: 3.4
HCT-116 [24]
  Activity: 21.83%

## O=C1Nc2ccccc2/C1=C1\C(=O)Nc2cc(F)ccc21
[7]
  Ratio: 0.93
CYP1A1 [8]
  fold induction at 48 h, 0.005 µM: 2.75
[9]
  Ratio: 2.56
[3]
  IC50: > 25 µM

## O=C1Nc2ccccc2/C1=C\c1ccccn1
CYP1A1 [1]
  fold induction at 48 h, 10 µM: 1.08
[2]
  Ratio: 3.92
[3]
  IC50: 19.9 µM

## O=C1Nc2ccccc2/C1=C\c1cccc(C(F)(F)F)c1
CYP1A1 [25]
  fold induction at 48 h, 0.1 µM: 1.4
[26]
  Ratio: 3.85
[3]
  IC50: 3.9 µM

## O=C1Nc2cc(C(F)(F)F)ccc2/C1=C1\C(=O)Nc2ccc(Cl)cc21
[7]
  Ratio: 0.92
CYP1A1 [8]
  fold induction at 48 h, 0.005 µM: 3.23
[9]
  Ratio: 2.96
[3]
  IC50: 9.8 µM
